This is a sample that favours compounds with a hit; in the whole collection about 3.8% have one here.
KCNK3 inh – human KCNK3 channel inhibition, primary screen. 340,000 tested, 0.84% active. B-score at 10 µM. CHO-KCNK3 thallium flux, FluxOR fluorescence; active compounds read low. AID 602410. O14649;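 active means B-score under library mean minus 4 SD, starting fluorescence ratio at most library mean plus 5 SD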;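 further: more negative B-score means stronger inhibition of thallium flux through KCNK3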
KCNQ1 pot – potentiators or activators of human KCNQ1 potassium channel. 310,000 tested, 0.35% active. AID 2648. P51787. B-score at 10 µM. CHO-K1 KCNQ1, thallium flux FluxOR fluorescence; active compounds read high;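 active means fluorescence ratio B-score, a plate-corrected score, at least three library SD, with initial intensity B-score within 5 SD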
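Assay system: CHO-K1 cells stably expressing KCNQ1. Medium: assay buffer for compound exposure, DMSO matched across wells. Timing: 37 °C overnight plating, 90-min dark dye load, 20-min compound pretreatment. Signal: kinetic FluxOR fluorescence, 10 s baseline plus 110 s post-stimulus.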
Kir21 inh – blocks the mouse Kir2.1 inward-rectifier potassium channel; 310,000 tested, 0.85% active; P35561; AID 1672; HEK293-Kir2.1, FluxOR thallium flux fluorescence; active compounds read low; B-score at 10 µM;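 active means fluorescence ratio B-score at or below minus 3 SD of library scores, with starting-brightness B-score within 2 SD, cut at about -4.2 in these data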;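 further: channel flux triggered by added potassium and thallium sulfate stimulus; B-score of peak minus minimum fluorescence over baseline after thallium stimulus; more negative B-score means stronger Kir2.1 block with less thallium influx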
Target sequence (P35561 whole entry, looked up): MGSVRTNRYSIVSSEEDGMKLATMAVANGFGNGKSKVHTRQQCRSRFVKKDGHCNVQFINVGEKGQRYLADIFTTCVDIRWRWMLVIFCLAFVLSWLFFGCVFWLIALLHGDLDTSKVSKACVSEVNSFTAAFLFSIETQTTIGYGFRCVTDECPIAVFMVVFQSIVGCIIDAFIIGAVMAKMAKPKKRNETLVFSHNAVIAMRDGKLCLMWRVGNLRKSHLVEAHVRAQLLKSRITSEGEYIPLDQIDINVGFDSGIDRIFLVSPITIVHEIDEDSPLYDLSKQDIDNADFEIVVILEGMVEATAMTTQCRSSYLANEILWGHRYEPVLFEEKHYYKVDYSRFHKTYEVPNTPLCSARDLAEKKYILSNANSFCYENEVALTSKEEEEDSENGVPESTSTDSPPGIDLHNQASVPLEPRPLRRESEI
hERG protect – hERG (human) protection from proarrhythmic block. CHO-hERG, FluxOR thallium flux, dofetilide IC70 present. AID 1511. 310,000 tested, 0.51% active. Q12809. activation (rescue from dofetilide block), less the hit threshold, % at 10 µM;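 active means activation above the mean of controls blocked by dofetilide plus 5 SD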;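 further: thallium influx through hERG after potassium depolarization seen as dye fluorescence rise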
KCNQ1 inh – human KCNQ1 channel inhibition | P51787 | CHO-K1 KCNQ1, FluxOR thallium flux fluorescence; active compounds read high | B-score at 10 µM | 310,000 tested, 1.3% active | AID 2642;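 active means compounds whose thallium flux B-score, printed positive for inhibition, exceeds three library SD while starting fluorescence stays within three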;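 further: channel opened by potassium depolarization with thallium stimulus after 20 min compound exposure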
KCNK9 block – inhibitors of human KCNK9 two-pore domain potassium channel; HEK293 KCNK9, FluxOR thallium flux fluorescence; active compounds read low; 310,000 tested, 1.2% active; AID 488922; Q9NPC2; B-score at 10 µM;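 active means ratio B-score over 3 SD below the library mean, with starting fluorescence within 5 SD of its mean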;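 further: negative B-score means less thallium flux so channel inhibition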
Numbers without * were called inactive.

`COC(=O)c1sccc1NC(=O)c1cc(-c2ccc(C)cc2C)nc2ccccc12` gave KCNK3 inh inactive, KCNQ1 pot inactive, Kir21 inh 1.5, hERG protect -18, KCNQ1 inh 8* and KCNK9 block inactive.
For Cc1[nH]c2c(ccc3cccnc32)c1C the results were KCNK3 inh inactive, KCNQ1 pot inactive, Kir21 inh -0.29, hERG protect -9, KCNQ1 inh inactive and KCNK9 block inactive.
For Cc1cc(NC(=O)C(C)SCC(=O)NCc2ccc(F)cc2)no1 (centres undefined) the results were KCNK3 inh inactive.
`O=C(O)c1ccc2c(c1)C(=O)N(c1cc([N+](=O)[O-])ccn1)C2=O` gave KCNK3 inh inactive, KCNQ1 pot inactive, Kir21 inh 0.09, hERG protect 5.2*, KCNQ1 inh inactive and KCNK9 block inactive.
`CCn1c(=O)c(-[n+]2ccccc2)c(O)c2ccccc21` gave KCNK3 inh inactive, KCNQ1 pot inactive, Kir21 inh 1.5, hERG protect 8.3*, KCNQ1 inh inactive and KCNK9 block inactive.
`Cc1cc(=O)[nH]c(SCc2ccc(Cl)cc2Cl)n1` gave KCNK3 inh inactive, KCNQ1 pot inactive, Kir21 inh 0.11, hERG protect -9, KCNQ1 inh inactive and KCNK9 block inactive.
`CCn1c(=O)c(CCC(=O)NCCN2CCOCC2)c(C)c2c(C)nn(-c3cccc(C)c3)c21` gave KCNK3 inh inactive, KCNQ1 pot inactive, Kir21 inh -0.48, hERG protect -8, KCNQ1 inh inactive and KCNK9 block inactive.
Screening COc1ccc(/C=C/C(=O)c2ccc(NC(=O)c3cccs3)cc2)cc1OC returned KCNK3 inh inactive, KCNQ1 pot inactive, Kir21 inh -1.4, hERG protect 8.9*, KCNQ1 inh inactive and KCNK9 block inactive.
For CCOc1ccc(C(=O)NCC(C)NC(=O)c2ccc(OCC)cc2)cc1 (centres undefined) the results were KCNK3 inh inactive, KCNQ1 pot inactive, Kir21 inh 3.9, hERG protect -4, KCNQ1 inh 14* and KCNK9 block inactive.
For CCC(=O)Oc1ccc(C/C(=N\O)c2ccc(O)cc2O)o1 the results were KCNK3 inh inactive, KCNQ1 pot inactive, Kir21 inh 0.14, hERG protect -6, KCNQ1 inh 7* and KCNK9 block inactive.
COC(=O)c1ccc(NC(=S)NC(=O)c2cc(-c3ccccc3)nc3ccccc23)cc1 was read as KCNK3 inh inactive, KCNQ1 pot 29*, Kir21 inh 1.1, hERG protect 6.2*, KCNQ1 inh inactive and KCNK9 block inactive.
Screening CCc1cccc(NC(=O)Cn2cc(C=O)c3ccccc32)c1 returned KCNK3 inh inactive, KCNQ1 pot inactive, Kir21 inh 0.64, hERG protect -2, KCNQ1 inh inactive and KCNK9 block inactive.
For COc1ccc(C=O)cc1CSc1nnc(COc2cccc3cccnc23)o1 the results were KCNK3 inh inactive, KCNQ1 pot inactive, Kir21 inh -4.9*, hERG protect -18, KCNQ1 inh inactive and KCNK9 block inactive.
Screening NC(N)=NC(=O)c1nc(Cl)c(N2CCCCCC2)nc1N returned KCNK3 inh -9.8*.
COc1ccc(-c2csc(NC(=O)C3CCCCN3S(=O)(=O)c3ccccc3)n2)cc1 (centres undefined) was read as KCNK3 inh inactive, KCNQ1 pot 151*, Kir21 inh -1.6, hERG protect -8, KCNQ1 inh inactive and KCNK9 block inactive.
`COc1ccc(NC(=O)c2ccc(COCC(F)(F)C(F)F)cc2)cc1OC` gave KCNK3 inh inactive, KCNQ1 pot inactive, Kir21 inh 0.55, hERG protect -2, KCNQ1 inh inactive and KCNK9 block inactive.
`c1ccc(-c2nnc(CN3CCN(c4ccccc4)CC3)o2)cc1` gave KCNK3 inh inactive, KCNQ1 pot inactive, Kir21 inh 0.34, hERG protect -13, KCNQ1 inh inactive and KCNK9 block inactive.
For S=C(Nc1ccc(Cl)cc1)NC1CCN(Cc2ccccc2)CC1 the results were KCNK3 inh inactive, KCNQ1 pot inactive, Kir21 inh -4.7*, hERG protect -12, KCNQ1 inh inactive and KCNK9 block inactive.
`C=CCN(CC(O)c1cccc([N+](=O)[O-])c1)C(C)CCc1ccccc1` (centres undefined) gave KCNK3 inh inactive, KCNQ1 pot inactive, Kir21 inh -0.7, hERG protect -16, KCNQ1 inh inactive and KCNK9 block inactive.
`Cc1cc(C)c(C)c(S(=O)(=O)NCc2cccnc2)c1C` gave KCNK3 inh inactive, KCNQ1 pot inactive, Kir21 inh -4.7*, hERG protect -8, KCNQ1 inh inactive and KCNK9 block inactive.
Screening C[C@@H]1CN([C@H](C)CO)C(=O)c2cccc(NS(=O)(=O)c3cccs3)c2O[C@H]1CN(C)Cc1ccccc1 returned KCNK3 inh inactive.
`Cc1ccc(C(=O)CC(=O)c2ccccc2)cc1` gave KCNK3 inh inactive, KCNQ1 pot inactive, Kir21 inh 0.88, hERG protect -6, KCNQ1 inh inactive and KCNK9 block inactive.
Screening O=[N+]([O-])c1c(C(Cl)Cl)nn(-c2ccccc2)c1N1CCOCC1 returned KCNK3 inh inactive, KCNQ1 pot inactive, Kir21 inh -0.17, hERG protect -20, KCNQ1 inh inactive and KCNK9 block inactive.
For O=C(c1ccccc1Br)N1N=C(c2ccccc2)CC1c1ccccc1F (centres undefined) the results were KCNK3 inh inactive, KCNQ1 pot inactive, Kir21 inh 1.7, hERG protect -1, KCNQ1 inh inactive and KCNK9 block inactive.
`Cc1ccc(S(=O)(=O)/C(=C\N(C)C)c2cnc(Cl)s2)cc1` gave KCNK3 inh inactive, KCNQ1 pot inactive, Kir21 inh -3.3, hERG protect -6, KCNQ1 inh inactive and KCNK9 block inactive.
O=c1cc(-c2cccs2)oc2ccc(Cl)cc12 was read as KCNK3 inh inactive, KCNQ1 pot inactive, Kir21 inh 2, hERG protect -15, KCNQ1 inh inactive and KCNK9 block inactive.
O=C(COc1ccc([N+](=O)[O-])cc1)NNC(=O)Nc1cccc(F)c1 was read as KCNK3 inh inactive, KCNQ1 pot inactive, Kir21 inh -1, hERG protect -6, KCNQ1 inh inactive and KCNK9 block inactive.
For CN1CCN(C(=O)CNC(=O)C23CC4CC(CC(C4)C2)C3)CC1 the results were KCNK3 inh inactive.
Screening Cc1ccc(C)c(OCCC(=O)OCC(=O)Nc2cc(S(=O)(=O)N3CCCCC3)ccc2C)c1 returned KCNK3 inh -10*.
